Substitutions are numbered along the chain they refer to. Like-named read-outs stand apart in the source and are kept apart here.
Key:
GK-WT = experiment: Change of tryptophan fluorescence yield of GK-WT on adding glucose or glycerol; format: binding, human
[1] = target: T1, GK-WT (recombinant wild type human β-cell glucokinase) (Homo sapiens, UniProt P35557); experiment: D-glucose binding to GK-WT by tryptophan fluorescence titration
T1 sequence (P35557 1-465): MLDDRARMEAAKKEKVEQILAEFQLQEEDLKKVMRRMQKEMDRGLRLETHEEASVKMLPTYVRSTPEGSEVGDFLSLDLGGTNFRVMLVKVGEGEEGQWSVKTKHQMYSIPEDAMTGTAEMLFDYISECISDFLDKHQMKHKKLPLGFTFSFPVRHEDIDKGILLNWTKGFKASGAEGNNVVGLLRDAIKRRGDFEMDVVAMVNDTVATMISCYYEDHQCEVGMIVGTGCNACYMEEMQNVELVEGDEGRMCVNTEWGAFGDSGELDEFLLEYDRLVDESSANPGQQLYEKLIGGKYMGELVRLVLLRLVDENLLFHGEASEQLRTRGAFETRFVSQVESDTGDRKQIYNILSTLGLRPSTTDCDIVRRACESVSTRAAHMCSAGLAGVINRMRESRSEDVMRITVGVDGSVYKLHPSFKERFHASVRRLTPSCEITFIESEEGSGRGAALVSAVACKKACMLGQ
Summary of the method: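 Recombinant human wild-type β-cell glucokinase was titrated with D-glucose in K-phosphate buffer, pH 7.2, with or without cosolvent, and read by Trp fluorescence at 20 °C (excitation 295 nm, emission 300–500 nm). Fluorescence was fitted to F = F0 + (Fsat − F0)[glucose]/([glucose] + Kd) to give Kd and F/F0, the intensity at glucose saturation over the intensity without glucose.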

GK-W167 (W99R/W257F) = target: T2, GK-W167 (W99R/W257F) (Homo sapiens, UniProt P35557, W257F/W99R); experiment: Change of tryptophan fluorescence yield of GK-W167 on adding glucose or glycerol; format: binding
T2 sequence (P35557 1-465 W99R/W257F): T1 sequence (P35557 1-465) with W99R, W257F
Summary of the method: (§1)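 Recombinant human β-cell glucokinase single-Trp variant, made as a GST fusion in E. coli, cleaved with factor Xa, and repurified. Buffer was 20 mM K phosphate, 50 mM KCl, 1 mM EDTA, 1 mM DTT, pH 7.2, with or without 100 mM D-glucose or 95% glycerol (v/v). Excitation 295 nm, emission 300–500 nm, 20 °C. Quantum yield was measured against NATA (φ 0.14) in water at A < 0.05, with refractive-index correction. The ratio is with/without additive.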

GK-W99 (W167F/W257F) = target: T3, GK-W99 (W167F/W257F) (Homo sapiens, UniProt P35557, W167F/W257F); experiment: Change of tryptophan fluorescence yield of GK-W99 on adding glucose or glycerol; format: binding; conditions: GK-W99, 95% glycerol/buffer (v/v)
T3 sequence (P35557 1-465 W167F/W257F): T1 sequence (P35557 1-465) with W167F, W257F
Summary of the method: as §1

GK-W257 (W99R/W167F) = target: T4, GK-W257 (W99R/W167F) (Homo sapiens, UniProt P35557, W167F/W99R); experiment: Change of tryptophan fluorescence yield of GK-W257 on adding glucose or glycerol; format: binding; conditions: GK-W257, 95% glycerol/buffer (v/v)
T4 sequence (P35557 1-465 W99R/W167F): T1 sequence (P35557 1-465) with W99R, W167F
Summary of the method: as §1

[2] = target: T5, GK-W65 (W99R/W167F/W257F/T65W) (Homo sapiens, UniProt P35557, T65W/W167F/W257F/W99R); experiment: Change of tryptophan fluorescence yield of GK-W65 on adding glucose or glycerol; format: binding; conditions: GK-W65, 95% glycerol/buffer (v/v)
T5 sequence (P35557 1-465 T65W/W99R/W167F/W257F): T1 sequence (P35557 1-465) with T65W, W99R, W167F, W257F
Summary of the method: as §1

Compound | (Φf)/Φ0 observed, fluorescence quantum yield with/without (times) (GK-WT; 100 mM D-glucose in buffer, listed as Glucose) | (Φf)/Φ0 observed, fluorescence quantum yield with/without (times) (GK-WT; 100 mM D-glucose in buffer, listed as glucose) | F/F0 upon D-glucose binding ([1]; 1 M sucrose) | F/F0 upon D-glucose binding ([1]; 1 M trehalose) | F/F0 upon D-glucose binding ([1]; 2 M L-glucose) | F/F0 upon D-glucose binding ([1]; 20% glycerol) | Kd ([1]; D-glucose binding KD, 1 M sucrose) | Kd ([1]; D-glucose binding KD, 1 M trehalose) | Kd ([1]; D-glucose binding KD, 2 M L-glucose) | Kd ([1]; read-out: D-glucose binding KD, PO4 buffer pH 7.2, 20 °C) | (Φf)/Φ0 observed, fluorescence quantum yield with/without (times) (GK-W167 (W99R/W257F); GK-W167, 100 mM D-glucose in buffer, listed as Glucose) | (Φf)/Φ0 observed, fluorescence quantum yield with/without (times) (GK-W167 (W99R/W257F); GK-W167, 100 mM D-glucose in buffer, listed as glucose) | (Φf)/Φ0 observed, fluorescence quantum yield with/without (times) (GK-W99 (W167F/W257F)) | (Φf)/Φ0 observed, fluorescence quantum yield with/without (times) (GK-W99 (W167F/W257F); listed as Glycerol) | (Φf)/Φ0 observed, fluorescence quantum yield with/without (times) (GK-W257 (W99R/W167F)) | (Φf)/Φ0 observed, fluorescence quantum yield with/without (times) (GK-WT; 95% glycerol/buffer (v/v)) | (Φf)/Φ0 observed, fluorescence quantum yield with/without (times) (GK-W167 (W99R/W257F); GK-W167, 95% glycerol/buffer (v/v)) | (Φf)/Φ0 observed, fluorescence quantum yield with/without (times) [2]
OC[C@H]1OC(O)[C@H](O)[C@@H](O)[C@@H]1O (stereo partly drawn) [D-glucose] | 2.0 | ~2 | 1.74 | 1.71 | 1.63 | 1.74 | 3570 µM | 1750 µM | 1120 µM | 7390 µM | 1.8 | about 1.8 |  |  |  |  |  | 
OCC(O)CO [glycerol] |  |  |  |  |  |  |  |  |  |  |  |  | over 4.6 | 4.6 | 1.3 | 2.6 | ~2.3 | 1.1

Source: article PMC6025808 (Journal of fluorescence, 2017)
